Screens: PubChem, The Scripps Research Institute Molecular Screening Center
In the library only some 1.8% were active in any assay of this set; here they are far more common.
M4 PAM: human M4 muscarinic receptor positive allosteric modulators, primary screen, CHO-K1 cells, Fluo-8 calcium fluorescence; 360,000 tested, 0.4% active; CHO-K1 hM4/Gqi5, ACh EC20; 0% = ACh EC20, 100% = maximal ACh; AID 624126, 2012; Muscarinic acetylcholine receptor M4 (Homo sapiens), P08173; activation, % at 3 µM;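 active = activation above its plate's cutoff, the mean activation of sample wells plus 3 SD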
Target sequence (P08173 whole entry, looked up): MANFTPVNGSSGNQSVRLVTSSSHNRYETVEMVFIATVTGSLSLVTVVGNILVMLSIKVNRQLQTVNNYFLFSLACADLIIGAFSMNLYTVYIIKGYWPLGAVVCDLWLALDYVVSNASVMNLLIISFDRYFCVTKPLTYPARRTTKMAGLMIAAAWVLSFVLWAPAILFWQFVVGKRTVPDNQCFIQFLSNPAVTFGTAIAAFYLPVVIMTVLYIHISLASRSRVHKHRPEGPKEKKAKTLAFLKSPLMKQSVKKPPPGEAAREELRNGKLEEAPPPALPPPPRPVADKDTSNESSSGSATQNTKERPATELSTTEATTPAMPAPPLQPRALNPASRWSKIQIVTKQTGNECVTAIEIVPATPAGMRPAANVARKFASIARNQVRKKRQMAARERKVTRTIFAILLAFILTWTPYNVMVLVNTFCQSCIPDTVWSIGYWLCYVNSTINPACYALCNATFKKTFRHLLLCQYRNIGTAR
M4 ag: human M4 muscarinic receptor agonists, primary screen, CHO-K1 cells, Fluo-8 calcium fluorescence; 360,000 tested, 0.14% active; activation, % at 3 µM; CHO-K1 hM4/Gqi5; vehicle 0%, full acetylcholine response 100%; Muscarinic acetylcholine receptor M4 (Homo sapiens), P08173;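 active = activation above the run mean over all test wells plus 3 SD, cut at about 32% in these data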;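 note: peak over basal fluorescence ratio per well then scaled between controls; 0% = DMSO wells and 100% = acetylcholine at EC100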
CHRM4 antagonist: human M4 muscarinic receptor antagonists, primary screen, CHO cells, Fluo-8 calcium fluorescence; Muscarinic acetylcholine receptor M4 (Homo sapiens), P08173; CHO-hM4 cells, ACh EC80; inhibition, % at 3 µM; 360,000 tested, 0.73% active; AID 624125, 2012;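 active = inhibition above its plate's cutoff, the mean inhibition of sample wells plus 3 SD, cut at about 27% in these data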;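 note: 0% = acetylcholine EC80 with DMSO and 100% = DMSO without agonist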
M5 PAM: human M5 muscarinic receptor positive allosteric modulators, primary screen, CHO-K1 cells, Fluo-8 calcium fluorescence | 360,000 tested, 0.3% active | Muscarinic acetylcholine receptor M5 (Homo sapiens), P08912 | CHO-K1 hM5, ACh EC20 PAM; 0% = ACh EC20, 100% = ACh EC100 | activation, % at 3 µM;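 active = activation above the run cutoff, the mean activation of all test compounds plus 3 SD, cut at about 18% in these data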
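System: CHO-K1 hM5 cells. Reagent: acetylcholine, EC20 level. Compound dosing: single dose, 3 µM nominal final test concentration. Timing: Post-acetylcholine fluorescence recording 140 s. Detection: Fluo-8 calcium fluorescence. Read-out: % activation, ACh-normalized. Benchmarks: ACh EC20 and EC100 wells. Repeats: singlicate, one well per test compound.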
M5 antag: human M5 muscarinic receptor antagonists, primary screen, CHO cells, Fluo-8 calcium fluorescence. inhibition, % at 3 µM. 360,000 tested, 0.59% active. AID 624040, 2012. CHO-hM5 cells, ACh EC80. Muscarinic acetylcholine receptor M5 (Homo sapiens), P08912;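 active = inhibition above a per-plate cutoff, the mean of that plate's test compounds plus 3 SD, cut at about 27% in these data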;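 note: 0% = acetylcholine EC80 with DMSO and 100% = DMSO without agonist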
M5 ag: human M5 muscarinic receptor agonists, primary screen, CHO-K1 cells, Fluo-8 calcium fluorescence | CHO-K1 hM5 cells; 0% DMSO wells, 100% maximal acetylcholine response | activation, % at 3 µM | AID 624037, 2012 | 360,000 tested, 0.19% active | Muscarinic acetylcholine receptor M5 (Homo sapiens), P08912;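 active = activation above the run's mean over test compounds plus 3 SD, cut at about 23% in these data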;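 note: signal is peak over basal fluorescence ratio across the kinetic read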
Active calls of the source: *.

SMILES	M4 PAM	M4 ag	CHRM4 antagonist	M5 PAM	M5 antag	M5 ag
Cc1cccc(C(=O)NNC(=O)CSc2nnc(C3CC3)n2C)c1	0	1	-9	3	11	-2
OC[C@@H]1CN(Cc2ccc(Cl)cc2)C[C@H](n2cnc3c(NC4CCC4)ncnc32)O1	3	4	-13	-7	-1	0
CC(C)[N+](C)(CCOC(=O)C1c2ccccc2Oc2ccccc21)C(C)C	-18	0	100*	-18	98*	-2
CCOc1cc(/C=C2\CCCc3c2nc2ccccc2c3C(=O)O)ccc1OC	-10	44*	4	-8	6	16
Cn1nnnc1SCCNC(=O)C1CCC(=O)N(Cc2ccc(Cl)cc2)C1 (centres undefined)	9	0	-8	19*	-18	-1
Cc1ccc(NC(=O)c2cc(NC(=O)c3ccco3)ccc2N2CCOCC2)cc1	1	8	-2	-9	0	1
Cc1cc(C(C)(C)C)cc(C)c1S(=O)(=O)N1CC(=O)Nc2ccccc21	-6	-1	7	-2	7	-6
Cc1cc(S(=O)(=O)NCc2ccccc2)ccc1OCC(=O)NCc1ccccn1	0	4	-9	-9	30*	-3
Cc1ccc2oc(C(=O)NCC(c3ccco3)N(C)C)c(C)c2c1 (centres undefined)	-6	1	-2	2	-2	-4
Cc1cccc(N(C)S(=O)(=O)c2cc3c(cc2C)n(C)c(=O)c(=O)n3C)c1	-7	4	-1	-4	6	-2
COc1cc(C(C)=O)ccc1OCC(=O)Nc1ccc(C)c(S(=O)(=O)N2CCCCCC2)c1	-13	27	18	-39	32*	5
CC(=O)c1ccc(NC(=O)Nc2ccc(Cl)cc2)cc1	-14	28	6	-21	24	10
CC(C)CCn1nc(C(=O)OCC(=O)NC(C)c2ccccc2)c2ccccc2c1=O (centres undefined)	-1	0	1	2	29*	-3
CC1(C(=O)Nc2ccc(F)c(Cl)c2)Cc2c(-c3ccccc3)ccnc2O1 (centres undefined)	0	-1	-15	-3	1	0
CC(C)(C)C(=O)/C=c1\s/c(=C\c2ccc(-c3ccc([N+](=O)[O-])cc3)o2)c(=O)n1CC(=O)NC(N)=O	-9	9	17	-12	32*	9
CS(=O)(=O)N1CCC(C(=O)Nc2ccc(C(N)=O)cc2)CC1	-2	-1	5	-7	14	-3
COC(=O)c1ccc(N2C(c3ccsc3)=Cc3cc4c(cc3C2CC(=O)c2ccco2)OCO4)cc1 (centres undefined)	-14	-1	30*	-10	1	-7
COCCCNc1c2c3c(cccc3[nH]c1=O)C(=O)c1ccccc1-2	-18	305*	53*	-26	41*	94*
CCOC(=O)C1=C(CS(=O)(=O)c2ccc(C)cc2)NC(=O)NC1c1ccc(O)c(OC)c1 (centres undefined)	18	0	-4	20*	-11	3
NC(=O)C1CC(=O)N(c2ccc(OCc3ccc(Cl)c(Cl)c3)cc2)C1 (centres undefined)	-6	16	9	-13	28*	9
Cc1ccc(N2C(=O)c3cccc4c(N)ccc(c34)C2=O)c2cccnc12	6	16	-2	-12	4	38*
COc1cc2c(cc1OCc1ccccc1)/C(=C/C(=O)OCc1ccccc1)OC2	12	-1	-12	-8	8	-1
CC(C)Cn1c(N)c(C(=O)COC(=O)CC23CC4CC(CC(C4)C2)C3)c(=O)n(C)c1=O	-7	2	37*	-13	19	4
CC[C@]1(C(=O)OC)[C@H]2C(=O)N(Cc3ccccc3)C(=O)[C@H]2[C@H]2CN=C(SCC3CC3)N21	6	0	-6	2	-3	-2
COc1ccc(NC(=O)c2cc(C)no2)cc1Cl	-1	1	-3	-4	13	-1
SMILES	M4 PAM	M4 ag	CHRM4 antagonist	M5 PAM	M5 antag	M5 ag
COCC1CCCCN1C(=O)c1cc(COc2ccc3ncccc3c2)on1 (centres undefined)	-12	32*	34*	-14	39*	7
O=C(NCCCc1ccccc1)c1ccc(Br)o1	31*	0	6	6	1	-4
Cc1ccc(NC(=O)C2(C)Cc3ccccc3C(=O)O2)cc1 (centres undefined)	25*	2	-5	16	-10	3
CCCn1cnnc1CNC(=O)C1CCC(=O)N(CCc2ccc(OC)cc2)C1 (centres undefined)	0	1	11	-5	11	-2
CCOc1ccc(NC(=O)CSc2nc3ccccc3nc2N2CCCC2)cc1	1	0	-6	-3	1	3
CCOC(=O)[C@H]1[C@H]2COc3ccccc3[C@@H]2N2C(=O)c3cc(OC)c(OC)cc3NC(=O)[C@@]12C	-3	1	35*	1	11	0
Cc1ccc(-c2nnc(NC(=O)Cc3ccc(F)cc3)o2)c(C)c1	4	0	4	5	-6	-2
CC(C)OC(=O)c1sc2nc(-c3ccccc3)ccc2c1N	-10	13	11	-6	-1	-3
C/C(=N\NC(=O)c1ccc2c(c1)OCO2)c1ccc(C(=O)O)s1	-8	11	8	-16	28*	0
CCN(CC)C(=O)C1CCCN(C(=O)c2cc(COc3ccc4ncccc4c3)on2)C1 (centres undefined)	-10	18	-12	-16	8	3
CN(C(=O)COC(=O)C1(C)CC1(Cl)Cl)c1c(N)n(Cc2ccccc2)c(=O)[nH]c1=O (centres undefined)	10	0	-1	-2	7	2
Cc1sc2nc(CN(Cc3cccs3)C(=O)NC3CCCCC3)[nH]c(=O)c2c1C	0	1	-15	29*	-3	-1
CN(C)c1ccc(S(=O)(=O)N2CCCCC2)cc1NC(=O)CCNC(=O)c1ccccc1Cl	6	2	-3	0	5	1
COc1ccccc1Cn1c(SCC(N)=O)nc2c(oc3ccccc32)c1=O	-5	6	3	-6	10	2
Clc1ccc(OCCN2CCN(c3ncnc4sccc34)CC2)cc1	-17	12	35*	-17	33*	4
